Experimental data: ChEMBL document CHEMBL3758117, “Discovery of indeno[1,2-b]quinoxaline derivatives as potential anticancer agents” (Eur J Med Chem, 2016)
Calls of active or inactive are those of the source. The calls are words filed in the database; no cut-off is given here.

Experiments:
MDA-MB-231 = test: Antiproliferative activity against human MDA-MB-231 cells after 72 hrs by XTT assay; format: functional, cell-based; conditions: MDA-MB-231, 72 h
Summary of the method: (§1)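 Cells kept as monolayers in DMEM with 10% FBS, penicillin, streptomycin and amphotericin at 37°C, 5% CO2. Seeded at 5 x 10³ cells/well and exposed to compound for 72 h in medium with 10% FBS. XTT plus electron-coupling reagent added, 4 h at 37°C, absorbance read at 492 nm. Percent of control growth uses mean absorbance (n = 3). The 50% value is taken from the linear portion of the curve.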

Huh-7 = test: Selectivity index, ratio of IC50 for human MRC5 cells to IC50 for human HuH7 cells; format: functional
MRC5 [1] = test: Selectivity index, ratio of IC50 for human MRC5 cells to IC50 for human MDA-MB-231 cells; format: functional
[2] = target: DNA topoisomerase 2-alpha (Homo sapiens) (UniProt P11388); test: Inhibition of human DNA topoisomerase 2-mediated relaxation of supercoiled pBR322 DNA at 10 uM after 30 mins by ethidium bromide staining based agarose gel electrophoresis
Sequence of DNA topoisomerase 2-alpha (Homo sapiens) (P11388 whole entry): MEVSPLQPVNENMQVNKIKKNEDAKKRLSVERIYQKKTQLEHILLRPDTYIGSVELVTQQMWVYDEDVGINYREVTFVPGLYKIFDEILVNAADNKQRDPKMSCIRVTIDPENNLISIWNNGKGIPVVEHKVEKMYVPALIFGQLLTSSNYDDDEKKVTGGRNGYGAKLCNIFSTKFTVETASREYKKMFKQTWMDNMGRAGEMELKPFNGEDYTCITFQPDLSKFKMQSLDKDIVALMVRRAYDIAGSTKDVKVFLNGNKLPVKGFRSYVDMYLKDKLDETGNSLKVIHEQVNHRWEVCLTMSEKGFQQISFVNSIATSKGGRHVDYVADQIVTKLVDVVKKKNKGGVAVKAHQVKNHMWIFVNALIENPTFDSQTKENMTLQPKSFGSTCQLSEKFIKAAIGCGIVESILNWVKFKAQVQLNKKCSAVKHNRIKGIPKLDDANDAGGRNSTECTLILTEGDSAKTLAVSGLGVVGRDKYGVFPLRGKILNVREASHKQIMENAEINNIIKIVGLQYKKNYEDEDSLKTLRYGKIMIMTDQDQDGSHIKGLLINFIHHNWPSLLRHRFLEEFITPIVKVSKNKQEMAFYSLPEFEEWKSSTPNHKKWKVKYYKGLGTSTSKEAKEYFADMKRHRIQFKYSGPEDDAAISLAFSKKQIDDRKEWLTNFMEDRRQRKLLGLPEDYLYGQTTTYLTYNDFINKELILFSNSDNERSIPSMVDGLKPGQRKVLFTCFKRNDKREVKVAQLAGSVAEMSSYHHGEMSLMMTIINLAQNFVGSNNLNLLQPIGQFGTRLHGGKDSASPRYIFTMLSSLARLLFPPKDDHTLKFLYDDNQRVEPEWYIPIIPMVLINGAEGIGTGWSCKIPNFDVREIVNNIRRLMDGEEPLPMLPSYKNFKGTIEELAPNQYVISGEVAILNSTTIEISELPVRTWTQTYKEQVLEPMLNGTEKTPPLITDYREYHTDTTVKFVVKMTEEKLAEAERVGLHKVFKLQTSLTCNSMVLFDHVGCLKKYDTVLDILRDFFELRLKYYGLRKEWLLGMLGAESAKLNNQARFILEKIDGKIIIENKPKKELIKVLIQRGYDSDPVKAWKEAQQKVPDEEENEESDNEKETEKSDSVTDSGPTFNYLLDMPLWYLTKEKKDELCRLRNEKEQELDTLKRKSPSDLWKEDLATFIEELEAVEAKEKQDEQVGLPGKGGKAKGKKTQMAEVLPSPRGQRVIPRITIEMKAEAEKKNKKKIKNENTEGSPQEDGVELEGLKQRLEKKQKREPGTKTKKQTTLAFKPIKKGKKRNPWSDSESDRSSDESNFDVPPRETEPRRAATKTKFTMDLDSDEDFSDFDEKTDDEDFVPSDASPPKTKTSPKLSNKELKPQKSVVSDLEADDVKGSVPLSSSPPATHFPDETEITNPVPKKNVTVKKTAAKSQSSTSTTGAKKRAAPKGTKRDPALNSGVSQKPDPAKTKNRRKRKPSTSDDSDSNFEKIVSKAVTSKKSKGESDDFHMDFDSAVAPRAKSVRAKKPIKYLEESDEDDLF
Summary of the method: (§2)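 Human topo I or topo II (2 units) was reacted with 0.2 μg supercoiled pBR322 in 20 μl Tris-HCl pH 7.5 containing KCl, DTT, EDTA, MgCl2 and BSA, with DMSO held at 0.5%, for 30 min at 37°C. The reaction was stopped with SDS. Samples were run on 1% agarose in Tris-acetate/EDTA at 1.5 V/cm for 2-3 h and stained with ethidium bromide. Relaxation was quantified by densitometry of the supercoiled band area.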

[3] = Selectivity index, ratio of IC50 for human MRC5 cells to IC50 for human H1299 cells; format: functional
[4] = target: T1, DNA topoisomerase 1 (Homo sapiens) (UniProt P11387); test: Inhibition of human DNA topoisomerase 1-mediated relaxation of supercoiled pBR322 DNA at 100 uM after 30 mins by ethidium bromide staining based agarose gel electrophoresis; summary of the method: as §2
T1 sequence (whole entry): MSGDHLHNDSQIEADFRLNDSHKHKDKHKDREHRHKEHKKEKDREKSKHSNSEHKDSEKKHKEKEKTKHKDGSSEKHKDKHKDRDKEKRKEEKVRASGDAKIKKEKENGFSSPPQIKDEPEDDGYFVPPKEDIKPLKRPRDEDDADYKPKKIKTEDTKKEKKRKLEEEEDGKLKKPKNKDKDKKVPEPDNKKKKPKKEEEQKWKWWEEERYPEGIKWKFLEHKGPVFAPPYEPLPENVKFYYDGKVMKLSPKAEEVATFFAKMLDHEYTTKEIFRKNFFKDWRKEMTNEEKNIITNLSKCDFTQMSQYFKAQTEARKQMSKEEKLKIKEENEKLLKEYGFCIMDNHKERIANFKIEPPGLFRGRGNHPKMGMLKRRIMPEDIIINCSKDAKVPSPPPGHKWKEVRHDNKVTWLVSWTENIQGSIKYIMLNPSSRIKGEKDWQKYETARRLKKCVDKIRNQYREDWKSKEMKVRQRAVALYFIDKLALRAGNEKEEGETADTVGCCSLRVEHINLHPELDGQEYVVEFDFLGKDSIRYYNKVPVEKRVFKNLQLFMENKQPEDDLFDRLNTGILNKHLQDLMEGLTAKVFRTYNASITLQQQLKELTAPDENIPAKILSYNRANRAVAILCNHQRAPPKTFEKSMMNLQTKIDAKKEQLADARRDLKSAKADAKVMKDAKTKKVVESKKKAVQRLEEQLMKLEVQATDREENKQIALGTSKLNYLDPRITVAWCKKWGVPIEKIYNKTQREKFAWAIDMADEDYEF

[5] = Antiproliferative activity against human PC3 cells after 72 hrs by XTT assay; format: functional, cell-based; conditions: PC-3, 72 h; summary of the method: as §1
[6] = Antiproliferative activity against human H1299 cells after 72 hrs by XTT assay; format: functional, cell-based; conditions: NCI-H1299, 72 h; summary of the method: as §1
MRC5 [7] = test: Selectivity index, ratio of IC50 for human MRC5 cells to IC50 for human PC3 cells; format: functional
MRC5 [8] = test: Antiproliferative activity against human MRC5 cells after 72 hrs by XTT assay; format: cell-based; conditions: MRC5, 72 h; summary of the method: as §1
[9] = target: DNA topoisomerase 2-alpha (Homo sapiens) (UniProt P11388); test: Inhibition of human DNA topoisomerase 2-mediated relaxation of supercoiled pBR322 DNA at 100 uM after 30 mins by ethidium bromide staining based agarose gel electrophoresis; summary of the method: as §2
[10] = Antiproliferative activity against human HuH7 cells after 72 hrs by XTT assay; format: functional, cell-based; conditions: Huh-7, 72 h; summary of the method: as §1
Escherichia coli = test: Binding affinity to Escherichia coli negative supercoiled pBR322 DNA at 10 uM after 12 hrs by ethidium bromide staining based agarose gel electrophoresis
Summary of the method: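 Negatively supercoiled pBR322 (400 ng) in TE buffer pH 8.0 was incubated with compound at 10 μM for 12 h at room temperature. Loading buffer with sarkosyl was added. Samples were run on 1% agarose at 6 V/cm for 2.5 h in TAE pH 8.5, stained with ethidium bromide and photographed under UV.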

[11] = target: T1, DNA topoisomerase 1 (Homo sapiens); test: Inhibition of human DNA topoisomerase 1-mediated relaxation of supercoiled pBR322 DNA at 10 uM after 30 mins by ethidium bromide staining based agarose gel electrophoresis; summary of the method: as §2

IC50 (MDA-MB-231) [µM]	topoisomerase 2 inhibition (active/not active) [2]	topoisomerase 1 inhibition (active/inactive) [4]	inhibition call (active/not active) [9]	Activity (Escherichia coli)	inhibition [11]	SMILES	Ratio IC50 (Huh-7)	Ratio IC50 (MRC5 [1])	Ratio IC50 [3]	IC50 [5] [µM]	IC50 [6] [µM]	Ratio IC50 (MRC5 [7])	IC50 (MRC5 [8]) [µM]	IC50 [10] [µM]
0.66	inactive	Active	Active	Active	Active	CN(C)CCCO/N=C1\c2ccccc2-c2nc3c(CN4CCCCC4)cccc3nc21.Cl	1.41	1.35	1.07	0.91	0.83	0.98	0.89	0.63
7.03	Active	Active	Active	inactive	Active	CN(C)CCCO/N=C/c1cccc2nc3c(nc12)-c1ccccc1/C3=N\OCCCN(C)C.Cl	0.91	0.93	1.29	6.27	5.1	1.05	6.56	7.19
> 10		inactive	inactive	inactive		O=C1c2ccccc2-c2nc3c(C(=O)NCCN4CCOCC4)cccc3nc21				> 10	> 10		88.6	> 10
> 10		inactive	inactive	inactive		O/N=C1\c2ccccc2-c2nc3ccccc3nc21				> 10	> 10		51.1	> 10
0.67	Active	Active	Active	Active	Active	CN(C)CCCO/N=C1\c2ccccc2-c2nc3c(C(=O)NCCN(C)C)cccc3nc21.Cl	10.84	13.43	1.31	0.89	6.88	10.11	9	0.83
> 10		inactive	inactive	inactive		CN(C)CCCO/N=C1\c2ccccc2-c2nc3c(C(=O)O)cccc3nc21				> 10	> 10		15.1	> 10

Second part, the molecule before the results:

SMILES	IC50 (MDA-MB-231) [µM]	topoisomerase 2 inhibition (active/not active) [2]	topoisomerase 1 inhibition (active/inactive) [4]	inhibition call (active/not active) [9]	Activity (Escherichia coli)	inhibition [11]	Ratio IC50 (Huh-7)	Ratio IC50 (MRC5 [1])	Ratio IC50 [3]	IC50 [5] [µM]	IC50 [6] [µM]	Ratio IC50 (MRC5 [7])	IC50 (MRC5 [8]) [µM]	IC50 [10] [µM]
C(=N\OCCN1CCCC1)/c1cccc2nc3c(nc12)-c1ccccc1/C3=N\OCCN1CCCC1.Cl	1.01	Active	Active	Active	Active	Active	1.17	0.9	0.15	5.17	6.02	0.18	0.91	0.78
CN(C)CCNC(=O)c1cccc2nc3c(nc12)-c1ccccc1C3=O	7.29	inactive	Active	Active	inactive	Active	1.18	1.23	1.03	11	8.75	0.82	8.98	7.64
O=C1c2ccccc2-c2nc3c(CN4CCCC4)cccc3nc21	> 10		Active	inactive	inactive	inactive	1.4			> 10	> 10		9.8	6.98
COc1ccc2c(c1)/C(=N\OCCN1CCCC1)c1c-2c(O)nc2ccccc12		Active	Active	Active		Active								
O=C1c2ccccc2-c2nc3ccccc3nc21	> 10				inactive					> 10	> 10		85.3	> 10
Cc1cccc2nc3c(nc12)-c1ccccc1C3=O	> 10				inactive					> 10	> 10		87.1	> 10
O=Cc1cccc2nc3c(nc12)-c1ccccc1C3=O	> 10		inactive	inactive	inactive					> 10	> 10		78.9	> 10
O/N=C\c1cccc2nc3c(nc12)-c1ccccc1/C3=N/O	10.8		inactive	inactive	inactive		0.76	0.61	0.8	9.45	8.13	0.69	6.54	8.61
O=C1c2ccccc2-c2nc3c(C(=O)O)cccc3nc21	> 10				inactive					> 10	> 10		71.2	> 10
O=C1c2ccccc2-c2nc3c(CN4CCCCC4)cccc3nc21	> 10		Active	inactive	inactive	inactive				> 10	> 10		25.9	> 10
O=C1c2ccccc2-c2nc3c(CN4CCC(N5CCCCC5)CC4)cccc3nc21	> 10		inactive	inactive	inactive					> 10	> 10		89.7	> 10
O=C1c2ccccc2-c2nc3c(CN4CCOCC4)cccc3nc21	> 10		inactive	inactive	inactive					> 10	> 10		95.7	> 10
CN(C)Cc1cccc2nc3c(nc12)-c1ccccc1C3=O	> 10		Active	inactive	inactive	inactive				> 10	> 10		77.8	> 10
CC[C@@]1(O)C(=O)OCc2c1cc1n(c2=O)Cc2cc3c(CN(C)C)c(O)ccc3nc2-1 [TOPOTECAN]	< 0.1						0.49	>42.5	0.71	9.35		0.45	4.25	
